Assay results reported in publication PMC9710334 (BMJ Open Gastroenterology, 2022).
“Also recorded” adds a separate entry of the source.

How the values were obtained:
[1] = test system: patients with advanced primary biliary cholangitis; experiment: Phase 1 trial: adverse events graded by CTCAE v4.0, safety and tolerability; type: in vivo, human
Method in brief: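 Seven advanced PBC patients (stage III or higher) received OP-724 iv at 280 (n=6) or 380 (n=1) mg/m2 over 4 hours, twice weekly for 12 cycles, after a single dose given 7 days before cycle 1. AEs and laboratory results were recorded throughout and graded by CTCAE v4.0. The primary endpoint was SAEs where drug causality could not be excluded.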

[2] = test system: patients with liver cirrhosis induced by hepatitis B or C virus; conditions: cited from earlier work
[3] = test system: patients with advanced PBC; experiment: Serum liver function parameters during OP-724 administration; type: in vivo, human
liver fibrosis models = conditions: cited from earlier work

Structure (SMILES): C[C@H]1[C@H]2N(C(=O)CN(C)N2C(=O)NCc2ccccc2)[C@@H](Cc2ccc(OP(=O)(O)O)cc2)C(=O)N1Cc1cccc2cccnc12 [OP-724]
- Abdominal discomfort, Grade 1, patients n (%) ([1]; 380 mg/m^2/4 hours (n=1)): 0
- Abdominal discomfort, Grade 2, patients n (%) ([1]; 380 mg/m^2/4 hours (n=1)): 0
- Abdominal discomfort, Grades 3–5, patients n (%) ([1]; 380 mg/m^2/4 hours (n=1)): 0
- Back pain, Grade 1, patients n (%) ([1]; 380 mg/m^2/4 hours (n=1)): 0
- Back pain, Grade 2, patients n (%) ([1]; 380 mg/m^2/4 hours (n=1)): 0
- Back pain, Grades 3–5, patients n (%) ([1]; 380 mg/m^2/4 hours (n=1)): 0
- Constipation, Grade 1, patients n (%) ([1]; 380 mg/m^2/4 hours (n=1)): 0
- Constipation, Grade 2, patients n (%) ([1]; 380 mg/m^2/4 hours (n=1)): 0
- Constipation, Grades 3–5, patients n (%) ([1]; 380 mg/m^2/4 hours (n=1)): 0
- Dermatitis contact, Grade 1, patients n (%) ([1]; 380 mg/m^2/4 hours (n=1)): 0
- Dermatitis contact, Grade 2, patients n (%) ([1]; 380 mg/m^2/4 hours (n=1)): 0
- Dermatitis contact, Grades 3–5, patients n (%) ([1]; 380 mg/m^2/4 hours (n=1)): 0
- Diarrhoea, Grade 1, patients n (%) ([1]; 380 mg/m^2/4 hours (n=1)): 0
- Diarrhoea, Grade 2, patients n (%) ([1]; 380 mg/m^2/4 hours (n=1)): 0
- Diarrhoea, Grades 3–5, patients n (%) ([1]; 380 mg/m^2/4 hours (n=1)): 0
- Dry skin, Grade 1, patients n (%) ([1]; 380 mg/m^2/4 hours (n=1)): 0
- Dry skin, Grade 2, patients n (%) ([1]; 380 mg/m^2/4 hours (n=1)): 0
- Dry skin, Grades 3–5, patients n (%) ([1]; 380 mg/m^2/4 hours (n=1)): 0
- Fever, Grade 2, patients n (%) ([1]; 380 mg/m^2/4 hours (n=1)): 0
- Fever, Grades 3–5, patients n (%) ([1]; 380 mg/m^2/4 hours (n=1)): 0
- Haemorrhage, Grade 1, patients n (%) ([1]; 380 mg/m^2/4 hours (n=1)): 0
- Haemorrhage, Grade 2, patients n (%) ([1]; 380 mg/m^2/4 hours (n=1)): 0
- Haemorrhage, Grades 3–5, patients n (%) ([1]; 380 mg/m^2/4 hours (n=1)): 0
- Hepatic function abnormal, Grade 1, patients n (%) ([1]; 380 mg/m^2/4 hours (n=1)): 0
- Hepatic function abnormal, Grades 3–5, patients n (%) ([1]; 380 mg/m^2/4 hours (n=1)): 0
- Infusion site extravasation, Grade 1, patients n (%) ([1]; 380 mg/m^2/4 hours (n=1)): 0
- Infusion site extravasation, Grade 2, patients n (%) ([1]; 380 mg/m^2/4 hours (n=1)): 0
- Infusion site extravasation, Grades 3–5, patients n (%) ([1]; 380 mg/m^2/4 hours (n=1)): 0
- Nasopharyngitis, Grade 2, patients n (%) ([1]; 380 mg/m^2/4 hours (n=1)): 0
- Nasopharyngitis, Grades 3–5, patients n (%) ([1]; 380 mg/m^2/4 hours (n=1)): 0
- Nausea, Grade 1, patients n (%) ([1]; 380 mg/m^2/4 hours (n=1)): 0
- Nausea, Grade 2, patients n (%) ([1]; 380 mg/m^2/4 hours (n=1)): 0
- Nausea, Grades 3–5, patients n (%) ([1]; 380 mg/m^2/4 hours (n=1)): 0
- Open angle glaucoma, Grade 1, patients n (%) ([1]; 380 mg/m^2/4 hours (n=1)): 0
- Open angle glaucoma, Grade 2, patients n (%) ([1]; 380 mg/m^2/4 hours (n=1)): 0
- Open angle glaucoma, Grades 3–5, patients n (%) ([1]; 380 mg/m^2/4 hours (n=1)): 0
- Renal impairment, Grade 1, patients n (%) ([1]; 380 mg/m^2/4 hours (n=1)): 0
- Renal impairment, Grade 2, patients n (%) ([1]; 380 mg/m^2/4 hours (n=1)): 0
- Renal impairment, Grades 3–5, patients n (%) ([1]; 380 mg/m^2/4 hours (n=1)): 0
- Tooth fracture, Grade 1, patients n (%) ([1]; 380 mg/m^2/4 hours (n=1)): 0
- Tooth fracture, Grade 2, patients n (%) ([1]; 380 mg/m^2/4 hours (n=1)): 0
- Tooth fracture, Grades 3–5, patients n (%) ([1]; 380 mg/m^2/4 hours (n=1)): 0
- Vomiting, Grade 1, patients n (%) ([1]; 380 mg/m^2/4 hours (n=1)): 0
- Vomiting, Grade 2, patients n (%) ([1]; 380 mg/m^2/4 hours (n=1)): 0
- Vomiting, Grades 3–5, patients n (%) ([1]; 380 mg/m^2/4 hours (n=1)): 0
- incidence of SAEs (primary endpoint) ([1]; all patients (0/7), 280 or 380 mg/m^2/4 hours iv two times weekly, 12 weeks): 0%
- patients who developed general/systemic disorder and administration site status ([1]; all patients (3/7)): 42.9%
- patients who developed hepatobiliary system disorder ([1]; all patients (3/7)): 42.9%
- patients who developed gastrointestinal disorder ([1]; all patients (4/7)): 57.1%
- occurrence rate of side effects ([1]; all patients (6/7)): 85.7%
- occurrence rate of AEs ([1]; all patients (7/7)): 100%
- abdominal discomfort (most common AEs) ([1]; all seven patients): 29%
- abnormal hepatic function (most common AEs) ([1]; all seven patients): 43%
- recommended dosage ([1]; iv infusion two times weekly for 12 weeks, patients with advanced PBC): 280 mg/m^2/4 hours
- emetogenicity ([1]; managed with standard-of-care antiemetics): mildly or moderately emetogenic
- grade of drug-induced liver injury leading to withdrawal ([1]; one patient in the 380 mg/m^2/4 hours cohort): grade 2
- serious adverse events (in words) ([1]; seven patients, 280 or 380 mg/m^2/4 hours iv two times weekly, 12 weeks): did not occur; also recorded: no SAE was observed
- deaths related to drug administration ([1]; seven patients, administration period): no deaths related to drug administration were observed
- fragility fractures ([1]; this study): no fragility fractures were recorded
- liver dysfunction reported as SAE ([2]; one patient at level 3 (380 mg/m^2/4 hours), PRI-724-2101 study ref 25): severe liver dysfunction
- harmful effects in humans ([2]; phase 1 or 1/2a clinical trials ref 24 25): does not have harmful effects in humans
- albumin level ([2]; previous clinical trials ref 24 25): increase in the albumin level
- serum ALP and GGT levels ([3]; 5, 9, 12 and 16 weeks vs baseline): did not show a tendency to decrease
- patients whose abnormally high baseline total bile acid values decreased ([3]; 12 weeks, of five patients with baseline and 12-week data): four
- serum total bile acid level ([3]; during OP-724 administration, no significant difference): downward trend; also recorded: tendency to decrease
- increase in the albumin level ([3]; this study): this tendency was not observed
- antifibrotic effect (liver fibrosis models): exerts antifibrotic effects
